According to ChEMBL document CHEMBL3627606, “Development of Novel, CNS Penetrant Positive Allosteric Modulators for the Metabotropic Glutamate Receptor Subtype 1 (mGlu1), Based on an N-(3-Chloro-4-(1,3-dioxoisoindolin-2-yl)phenyl)-3-methylfuran-2-carboxamide Scaffold, That Potentiate Wild Type and Mutant mGlu1 Receptors Found in …” (J Med Chem, 2015):
pEC50, pIC50: −log10 of the molar value.

Legend:
[1] = biological target: T1, Metabotropic glutamate receptor 1 (Homo sapiens, UniProt Q13255); assay: Positive allosteric modulation of human mGlu1 receptor in HEK293 cells assessed as potentiation of glutamate-induced calcium mobiliztion by Fluo-4AM dye based fluorescence analysis; assay type: functional, cell-based; conditions: read-out: EC50
Target sequence in this assay (Q13255 whole entry): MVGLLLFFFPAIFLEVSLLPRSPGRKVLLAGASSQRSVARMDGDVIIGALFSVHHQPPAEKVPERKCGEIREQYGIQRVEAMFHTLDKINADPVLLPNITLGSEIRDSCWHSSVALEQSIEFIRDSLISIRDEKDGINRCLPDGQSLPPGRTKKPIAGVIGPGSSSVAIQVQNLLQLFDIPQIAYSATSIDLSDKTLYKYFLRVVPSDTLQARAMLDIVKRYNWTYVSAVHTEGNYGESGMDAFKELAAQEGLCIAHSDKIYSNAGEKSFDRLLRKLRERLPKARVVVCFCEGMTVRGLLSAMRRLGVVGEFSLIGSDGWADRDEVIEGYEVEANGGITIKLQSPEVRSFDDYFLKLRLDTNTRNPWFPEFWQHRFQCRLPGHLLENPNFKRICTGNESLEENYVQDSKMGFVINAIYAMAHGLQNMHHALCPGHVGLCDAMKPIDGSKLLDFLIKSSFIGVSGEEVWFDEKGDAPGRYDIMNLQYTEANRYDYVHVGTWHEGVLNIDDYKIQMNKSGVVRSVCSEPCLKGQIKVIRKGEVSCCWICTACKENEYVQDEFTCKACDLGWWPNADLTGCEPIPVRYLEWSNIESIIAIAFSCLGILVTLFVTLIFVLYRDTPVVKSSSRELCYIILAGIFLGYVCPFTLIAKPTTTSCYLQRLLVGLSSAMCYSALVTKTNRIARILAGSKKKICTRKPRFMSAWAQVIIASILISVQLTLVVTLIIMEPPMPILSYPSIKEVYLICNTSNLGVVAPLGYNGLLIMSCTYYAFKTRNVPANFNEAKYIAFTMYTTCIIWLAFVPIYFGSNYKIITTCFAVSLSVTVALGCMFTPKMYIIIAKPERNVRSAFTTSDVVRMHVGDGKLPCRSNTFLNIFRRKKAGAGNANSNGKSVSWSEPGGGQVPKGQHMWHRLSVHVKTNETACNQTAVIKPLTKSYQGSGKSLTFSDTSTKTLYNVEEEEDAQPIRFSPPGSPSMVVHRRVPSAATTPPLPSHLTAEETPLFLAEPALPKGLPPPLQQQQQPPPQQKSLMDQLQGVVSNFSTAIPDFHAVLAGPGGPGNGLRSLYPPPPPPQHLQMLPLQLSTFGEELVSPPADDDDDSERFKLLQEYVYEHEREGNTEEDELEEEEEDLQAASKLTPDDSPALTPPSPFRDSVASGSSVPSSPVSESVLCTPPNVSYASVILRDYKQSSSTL

Plasma [2] = assay: Drug level in human plasma treated with N-(3-chloro-4-(5-chloro-1,3-dioxoisoindolin-2-yl)phenyl)-3-methylfuran-2-carboxamide at 10 uM after 4 hrs by mass spectrometry; assay type: ADME, cell-free
Summary of the method: (§1)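 Compound incubated at 10 μM in rat or human plasma at 37 °C. Samples taken at 0 and 4 h were analysed by mass spectrometry for parent and metabolites.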

Plasma [3] = assay: Drug level in rat plasma treated with N-(3-chloro-4-(5-chloro-1,3-dioxoisoindolin-2-yl)phenyl)-3-methylfuran-2-carboxamide at 10 uM after 4 hrs by mass spectrometry; assay type: ADME, cell-free; summary of the method: as §1
[4] = biological target: T1, Metabotropic glutamate receptor 1; assay: Positive allosteric modulation of human mGlu1 receptor in HEK293 cells assessed as potentiation of glutamate-induced calcium mobiliztion by Fluo-4AM dye based fluorescence analysis relative to glutamate; assay type: functional, cell-based
Target sequence in this assay (Q13255 19-1194 limits assumed): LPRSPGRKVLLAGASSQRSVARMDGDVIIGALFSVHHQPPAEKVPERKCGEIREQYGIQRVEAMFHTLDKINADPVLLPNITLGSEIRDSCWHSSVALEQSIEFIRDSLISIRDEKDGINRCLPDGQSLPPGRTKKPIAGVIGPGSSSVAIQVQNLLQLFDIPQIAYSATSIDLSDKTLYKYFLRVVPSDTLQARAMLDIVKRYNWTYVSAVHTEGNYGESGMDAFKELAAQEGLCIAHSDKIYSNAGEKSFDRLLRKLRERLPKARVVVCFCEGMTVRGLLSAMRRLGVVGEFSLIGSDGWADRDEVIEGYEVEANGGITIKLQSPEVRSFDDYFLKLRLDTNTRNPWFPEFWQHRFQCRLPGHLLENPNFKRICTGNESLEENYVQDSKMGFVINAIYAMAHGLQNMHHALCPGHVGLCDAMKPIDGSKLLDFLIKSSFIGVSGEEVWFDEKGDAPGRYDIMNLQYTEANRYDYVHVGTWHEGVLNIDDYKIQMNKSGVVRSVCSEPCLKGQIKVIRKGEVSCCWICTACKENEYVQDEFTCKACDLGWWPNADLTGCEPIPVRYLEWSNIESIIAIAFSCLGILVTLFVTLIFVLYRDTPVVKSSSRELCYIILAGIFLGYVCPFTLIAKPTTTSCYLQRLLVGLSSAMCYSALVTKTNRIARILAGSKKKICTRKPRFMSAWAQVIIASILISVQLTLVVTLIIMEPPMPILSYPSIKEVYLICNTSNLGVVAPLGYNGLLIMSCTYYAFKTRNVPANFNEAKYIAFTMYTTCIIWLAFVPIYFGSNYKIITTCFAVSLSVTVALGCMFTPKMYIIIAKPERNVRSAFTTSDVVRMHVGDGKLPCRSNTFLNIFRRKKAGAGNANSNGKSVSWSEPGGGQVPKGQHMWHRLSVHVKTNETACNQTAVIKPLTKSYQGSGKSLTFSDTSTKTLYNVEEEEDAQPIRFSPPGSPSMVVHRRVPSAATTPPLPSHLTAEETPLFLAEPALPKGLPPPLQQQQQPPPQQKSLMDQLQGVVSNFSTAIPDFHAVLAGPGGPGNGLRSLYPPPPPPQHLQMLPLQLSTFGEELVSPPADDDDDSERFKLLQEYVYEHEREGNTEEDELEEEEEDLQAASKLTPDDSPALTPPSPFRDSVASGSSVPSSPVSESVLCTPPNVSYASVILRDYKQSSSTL

[5] = biological target: T2, Metabotropic glutamate receptor 4 (Homo sapiens, UniProt Q14833); assay: Positive allosteric modulation of human mGlu4 receptor assessed as potentiation of glutamate-induced calcium mobiliztion by cell based assay relative to PHCCC
T2 sequence (Q14833 whole entry): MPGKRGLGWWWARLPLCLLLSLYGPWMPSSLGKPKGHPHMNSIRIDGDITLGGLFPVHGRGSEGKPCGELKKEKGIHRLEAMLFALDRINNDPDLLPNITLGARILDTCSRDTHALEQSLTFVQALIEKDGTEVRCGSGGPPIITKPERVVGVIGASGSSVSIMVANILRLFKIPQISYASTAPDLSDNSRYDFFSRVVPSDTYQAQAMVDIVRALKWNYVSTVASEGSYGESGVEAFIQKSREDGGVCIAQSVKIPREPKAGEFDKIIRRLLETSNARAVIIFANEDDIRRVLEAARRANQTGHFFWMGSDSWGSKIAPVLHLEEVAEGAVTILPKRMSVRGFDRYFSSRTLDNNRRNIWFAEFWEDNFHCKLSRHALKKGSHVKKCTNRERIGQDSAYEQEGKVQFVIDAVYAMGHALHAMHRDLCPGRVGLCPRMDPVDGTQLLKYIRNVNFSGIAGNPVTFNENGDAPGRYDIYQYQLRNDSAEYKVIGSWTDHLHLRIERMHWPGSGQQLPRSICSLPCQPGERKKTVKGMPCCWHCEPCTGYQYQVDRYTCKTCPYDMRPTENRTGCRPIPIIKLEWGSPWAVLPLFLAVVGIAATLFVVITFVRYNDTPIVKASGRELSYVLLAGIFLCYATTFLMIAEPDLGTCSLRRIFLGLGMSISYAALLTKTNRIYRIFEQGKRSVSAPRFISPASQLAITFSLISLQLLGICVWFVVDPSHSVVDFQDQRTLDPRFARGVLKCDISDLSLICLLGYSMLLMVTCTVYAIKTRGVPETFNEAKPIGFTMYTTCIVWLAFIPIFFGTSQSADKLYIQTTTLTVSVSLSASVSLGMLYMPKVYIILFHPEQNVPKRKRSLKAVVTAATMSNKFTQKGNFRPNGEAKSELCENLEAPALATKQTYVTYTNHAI

[6] = biological target: T2, Metabotropic glutamate receptor 4; assay: Positive allosteric modulation of human mGlu4 receptor assessed as potentiation of glutamate-induced calcium mobiliztion by cell based assay; assay type: functional; conditions: read-out: EC50
Homo sapiens = species on record: Homo sapiens; assay: Selectivity index, ratio of EC50 for human mGlu4 receptor to EC50 for human mGlu1 receptor
[7] = biological target: Metabotropic glutamate receptor 6 (Homo sapiens) (UniProt O15303); assay: Positive allosteric modulation of mGlu6 receptor (unknown origin) assessed as potentiation of glutamate-induced response by cell-based assay
Summary of the method: (§2)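 Selectivity counterscreen at the other mGlu subtypes using the standard fold-shift paradigm. Compound was tested at 10 μM against the glutamate concentration-response curve, and the shift of that curve was read.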

[8] = Plasma clearance in Sprague-Dawley rat at 0.2 mg/kg, iv by LC-MS/MS analysis
[9] = biological target: Metabotropic glutamate receptor 5 (Homo sapiens) (UniProt P41594); assay: Positive allosteric modulation of mGlu5 receptor (unknown origin) assessed as potentiation of glutamate-induced response by cell-based assay; summary of the method: as §2
[10] = Intrinsic clearance in human liver microsomes at 1 uM by LC-MS/MS analysis; assay type: ADME; conditions: read-out: CLH
[11] = Plasma concentration in Sprague-Dawley rat at 0.2 mg/kg, iv after 0.25 hrs by LC-MS/MS analysis
Cytochrome P450 2C9 = Cytochrome P450 2C9 (Homo sapiens, UniProt P11712); assay: Inhibition of CYP2C9 in human liver microsomes by LC-MS/MS analysis; assay type: ADME
[12] = biological target: Metabotropic glutamate receptor 7 (Homo sapiens) (UniProt Q14831); assay: Positive allosteric modulation of mGlu7 receptor (unknown origin) assessed as potentiation of glutamate-induced response by cell-based assay; summary of the method: as §2
[13] = biological target: Metabotropic glutamate receptor 3 (Homo sapiens) (UniProt Q14832); assay: Positive allosteric modulation of mGlu3 receptor (unknown origin) assessed as potentiation of glutamate-induced response by cell-based assay; summary of the method: as §2
Cytochrome P450 2D6 = Cytochrome P450 2D6 (Homo sapiens, UniProt P10635); assay: Inhibition of CYP2D6 in human liver microsomes by LC-MS/MS analysis; assay type: ADME
[14] = Drug concentration in Sprague-Dawley rat brain at 0.2 mg/kg, iv after 0.25 hrs by LC-MS/MS analysis; conditions: read-out: Drug uptake
Cytochrome P450 3A4 = Cytochrome P450 3A4 (Homo sapiens, UniProt P08684); assay: Inhibition of CYP3A4 in human liver microsomes by LC-MS/MS analysis; assay type: ADME
Cytochrome P450 1A2 = biological target: T3, Cytochrome P450 1A2 (Homo sapiens, UniProt P05177); assay: Inhibition of CYP1A2 in human liver microsomes by LC-MS/MS analysis; assay type: ADME
T3 sequence (P05177 whole entry): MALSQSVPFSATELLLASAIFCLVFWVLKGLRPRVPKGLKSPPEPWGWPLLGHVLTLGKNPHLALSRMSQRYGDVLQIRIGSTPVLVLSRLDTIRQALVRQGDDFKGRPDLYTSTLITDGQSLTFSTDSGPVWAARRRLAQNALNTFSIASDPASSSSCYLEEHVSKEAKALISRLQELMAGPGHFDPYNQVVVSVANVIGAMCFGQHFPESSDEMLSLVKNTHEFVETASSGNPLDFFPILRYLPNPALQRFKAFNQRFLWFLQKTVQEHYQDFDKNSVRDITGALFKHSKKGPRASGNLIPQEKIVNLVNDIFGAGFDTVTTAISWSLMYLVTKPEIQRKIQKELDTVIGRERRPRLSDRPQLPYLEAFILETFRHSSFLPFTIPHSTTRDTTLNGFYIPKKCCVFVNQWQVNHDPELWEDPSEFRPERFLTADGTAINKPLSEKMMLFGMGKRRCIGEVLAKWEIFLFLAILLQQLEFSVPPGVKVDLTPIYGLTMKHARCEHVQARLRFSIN

[15] = Ratio of drug level in brain to plasma of Sprague-Dawley rat at 0.2 mg/kg, iv after 0.25 hrs by LC-MS/MS analysis; conditions: read-out: BPR
Mus musculus = assay: Toxicity in C57BL/6 mouse assessed as seizure activity at 100 mg/kg, ip administered as single dose measured for 3 hrs; assay type: organism-based; conditions: in vivo
Summary of the method: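 Male C57Bl/6 mice (25−30 g) dosed ip in 10% Tween 80 at 10 mL/kg: the mGlu5 ago-PAM at 1 or 3 mg/kg, the mGlu1 PAMs at 100 mg/kg. Behaviour was monitored continuously for 3 h and scored on a modified Racine scale (0−5).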

[16] = biological target: Metabotropic glutamate receptor 8 (Homo sapiens) (UniProt O00222); assay: Positive allosteric modulation of mGlu8 receptor (unknown origin) assessed as potentiation of glutamate-induced response by cell-based assay; summary of the method: as §2
Chain of Metabotropic glutamate receptor 8 (Homo sapiens) (O00222 whole entry): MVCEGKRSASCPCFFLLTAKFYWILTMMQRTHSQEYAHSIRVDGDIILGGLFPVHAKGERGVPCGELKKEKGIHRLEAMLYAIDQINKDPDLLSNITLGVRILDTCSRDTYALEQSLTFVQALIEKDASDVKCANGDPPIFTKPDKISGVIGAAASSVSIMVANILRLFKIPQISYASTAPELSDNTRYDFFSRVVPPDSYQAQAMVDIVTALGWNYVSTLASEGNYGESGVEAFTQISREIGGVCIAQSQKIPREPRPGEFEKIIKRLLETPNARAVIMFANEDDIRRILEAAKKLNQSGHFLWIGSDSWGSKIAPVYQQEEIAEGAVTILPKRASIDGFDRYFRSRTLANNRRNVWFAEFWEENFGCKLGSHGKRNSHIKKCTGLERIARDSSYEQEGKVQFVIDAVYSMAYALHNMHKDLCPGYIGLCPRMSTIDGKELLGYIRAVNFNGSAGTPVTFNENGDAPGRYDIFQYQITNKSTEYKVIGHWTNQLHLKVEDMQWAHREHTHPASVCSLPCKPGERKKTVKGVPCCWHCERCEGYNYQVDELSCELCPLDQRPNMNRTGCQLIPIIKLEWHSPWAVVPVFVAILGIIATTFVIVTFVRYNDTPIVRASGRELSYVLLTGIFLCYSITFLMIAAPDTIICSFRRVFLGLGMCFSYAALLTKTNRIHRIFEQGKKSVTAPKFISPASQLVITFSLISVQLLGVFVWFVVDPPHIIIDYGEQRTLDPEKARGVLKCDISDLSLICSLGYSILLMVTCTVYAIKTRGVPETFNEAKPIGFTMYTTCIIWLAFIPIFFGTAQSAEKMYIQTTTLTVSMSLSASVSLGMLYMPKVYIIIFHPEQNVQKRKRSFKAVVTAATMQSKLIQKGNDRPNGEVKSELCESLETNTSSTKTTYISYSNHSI

[17] = Half life in Sprague-Dawley rat at 0.2 mg/kg, iv by LC-MS/MS analysis; conditions: in vivo
Brain = assay: Drug concentration in C57BL/6 mouse brain at 100 mg/kg, ip administered as single dose; assay type: ADME, organism-based; conditions: in vivo, read-out: Drug uptake
Rattus norvegicus = assay: Volume of distribution at steady state in Sprague-Dawley rat at 0.2 mg/kg, iv by LC-MS/MS analysis; conditions: in vivo
[18] = Mean residence time in Sprague-Dawley rat at 0.2 mg/kg, iv by LC-MS/MS analysis; conditions: in vivo
[19] = biological target: Metabotropic glutamate receptor 1 (Rattus norvegicus) (UniProt P23385); assay: Positive allosteric modulation of rat mGlu1 receptor assessed as potentiation of glutamate-induced calcium mobiliztion by cell based assay relative to glutamate; assay type: functional
Summary of the method: (§3)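 Rat mGlu1 WT calcium mobilization concentration-response curves. EC50 and % Glu Max were derived from the curves.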

Plasma [20] = assay: Metabolic stability in human plasma; assay type: ADME, cell-free; summary of the method: as §1
[21] = biological target: T1, Metabotropic glutamate receptor 1; assay: Positive allosteric modulation of human mGlu1 receptor in HEK293 cells assessed as potentiation of glutamate-induced calcium mobiliztion at 10 uM by Fluo-4AM dye based fluorescence analysis; assay type: functional, cell-based
Target sequence in this assay (Q13255 19-1194 limits assumed): as the sequence (Q13255 19-1194 limits assumed) above

[22] = biological target: Metabotropic glutamate receptor 2 (Homo sapiens) (UniProt Q14416); assay: Positive allosteric modulation of mGlu2 receptor (unknown origin) assessed as potentiation of glutamate-induced response by cell-based assay; summary of the method: as §2
Chain of Metabotropic glutamate receptor 2 (Homo sapiens) (Q14416 19-872 limits assumed): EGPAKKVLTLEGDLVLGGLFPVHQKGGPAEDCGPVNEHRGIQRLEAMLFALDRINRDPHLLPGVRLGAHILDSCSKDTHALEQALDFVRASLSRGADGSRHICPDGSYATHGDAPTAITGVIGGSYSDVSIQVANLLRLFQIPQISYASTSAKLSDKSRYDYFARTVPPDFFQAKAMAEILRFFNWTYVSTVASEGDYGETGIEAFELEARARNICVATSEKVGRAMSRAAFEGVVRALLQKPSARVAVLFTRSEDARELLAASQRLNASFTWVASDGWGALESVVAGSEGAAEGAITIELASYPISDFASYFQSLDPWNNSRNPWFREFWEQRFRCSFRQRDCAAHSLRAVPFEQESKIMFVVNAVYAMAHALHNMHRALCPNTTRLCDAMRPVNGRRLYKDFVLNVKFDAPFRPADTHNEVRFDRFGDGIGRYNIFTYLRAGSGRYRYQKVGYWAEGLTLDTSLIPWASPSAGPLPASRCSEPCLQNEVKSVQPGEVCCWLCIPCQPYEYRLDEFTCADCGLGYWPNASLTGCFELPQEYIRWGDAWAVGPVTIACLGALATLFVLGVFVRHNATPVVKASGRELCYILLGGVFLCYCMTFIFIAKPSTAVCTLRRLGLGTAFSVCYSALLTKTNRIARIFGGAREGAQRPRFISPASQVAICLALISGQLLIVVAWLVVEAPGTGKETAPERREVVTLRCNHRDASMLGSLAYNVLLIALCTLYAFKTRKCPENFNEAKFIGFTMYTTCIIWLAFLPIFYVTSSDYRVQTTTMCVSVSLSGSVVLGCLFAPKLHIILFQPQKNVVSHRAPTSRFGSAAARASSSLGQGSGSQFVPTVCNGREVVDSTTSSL

[23] = biological target: Metabotropic glutamate receptor 1 (Rattus norvegicus, UniProt P23385); assay: Positive allosteric modulation of rat mGlu1 receptor assessed as potentiation of glutamate-induced calcium mobiliztion by cell based assay; assay type: functional; summary of the method: as §3
Plasma [24] = assay: Fraction unbound in rat plasma; assay type: ADME, cell-free
[25] = biological target: T1, Metabotropic glutamate receptor 1; assay: Agonist activity at human mGlu1 receptor in HEK293 cells assessed as calcium mobilization at 10 uM by Fluo-4AM dye based fluorescence analysis; assay type: functional, cell-based
Target sequence in this assay (Q13255 19-1194 limits assumed): as the sequence (Q13255 19-1194 limits assumed) above

Cc1cc(C)c(C(=O)Nc2ccc(N3C(=O)c4ccccc4C3=O)c(Cl)c2)o1
pEC50 [1]: < 5.00

Cc1ccoc1C(=O)Nc1ccc(N)c(Cl)c1
Drug metabolism (Plasma [2]): metabolite_detected | Drug metabolism (Plasma [3]): metabolite_detected

O=C(Nc1ccc(N2C(=O)c3ccccc3C2=O)c(Cl)c1)c1cnn[nH]1
pEC50 [1]: < 5.00

O=C(Nc1ccc(N2C(=O)c3ccccc3C2=O)c(Cl)c1)c1occc1-c1ccccc1
pEC50 [1]: < 5.00

O=C(Nc1ccc(N2C(=O)c3ccccc3C2=O)c(Cl)c1)c1csnn1
%max [4]: 39% | pEC50 [1]: < 5.00

O=C(Nc1ccc(N2C(=O)c3ccccc3C2=O)c(Cl)c1)c1ccc[nH]1
pEC50 [1]: < 5.00

O=C(Nc1ccc(N2C(=O)c3ccccc3C2=O)c(Cl)c1)c1cn[nH]c1
pEC50 [1]: < 5.00

Cc1ccoc1C(=O)Nc1ccc(N2C(=O)c3cccc(Cl)c3C2=O)c(Cl)c1
%max [5]: 163% | pEC50 [6]: 5.94 | %max [4]: 91% | Ratio EC50 (Homo sapiens): 34.5 | pEC50 [1]: 7.48

O=C(Nc1ccc(N2C(=O)c3ccccc3C2=O)c(Cl)c1)c1ncco1
pEC50 [1]: < 5.00

O=C(Nc1ccc(N2C(=O)c3ccccc3C2=O)c(Cl)c1)c1cncs1
pEC50 [1]: < 5.00

CC(C)(C)c1ccc(C(=O)Nc2ccc(N3C(=O)c4ccccc4C3=O)c(Cl)c2)o1
pEC50 [1]: < 5.00

O=C(Nc1ccc(N2C(=O)c3ccccc3C2=O)c(Cl)c1)c1ccc(-c2ccccc2)o1
%max [4]: 30% | pEC50 [1]: < 5.00

CCc1ccc(C(=O)Nc2ccc(N3C(=O)c4ccccc4C3=O)c(Cl)c2)o1
%max [4]: 30% | pEC50 [1]: < 5.00

O=C(Nc1ccc(N2C(=O)c3ccccc3C2=O)c(Cl)c1)c1cccs1
pEC50 [1]: < 5.00

Cc1ccoc1C(=O)Nc1ccc(N2C(=O)c3ccncc3C2=O)c(Cl)c1
fold change (FC) [7]: < 2 | %max [5]: 18% | clearance [8]: 382 mL/min/kg | fold change (FC) [9]: < 2 | CLint scaled at 1 µM [10]: 167 mL/min/kg | concentration at 0.25 h [11]: 12.5 ng/mL | pIC50 (Cytochrome P450 2C9): < 4.52 | fold change (FC) [12]: < 2 | fold change (FC) [13]: < 2 | pIC50 (Cytochrome P450 2D6): < 4.52 | concentration at 0.25 h [14]: 35.2 ng/mL | pIC50 (Cytochrome P450 3A4): < 4.52 | pIC50 (Cytochrome P450 1A2): < 4.52 | pEC50 [6]: < 5.00 | Kp at 0.25 h [15]: 2.81 | Activity (Mus musculus): Non-toxic | %max [4]: 94% | fold change (FC) [16]: < 2 | half-life [17]: 5.38 min | concentration (Brain): 2520 nM | pEC50 [1]: 7.01 | Vdss (Rattus norvegicus): 3 L/kg | MRT [18]: 7.85 min | %max [19]: 115% | Stability (Plasma [20]): Unstable | fold change (FC) [21]: 10.9 | fold change (FC) [22]: < 2 | pEC50 [23]: 6.95 | Fu (Plasma [24]): 0.03 | Activity [25]: < 20%

O=C(Nc1ccc(N2C(=O)c3ccccc3C2=O)c(Cl)c1)c1cocn1
pEC50 [1]: < 5.00

O=C(Nc1ccc(N2C(=O)c3ccccc3C2=O)c(Cl)c1)c1cnc[nH]1
pEC50 [1]: < 5.00

O=C(Nc1ccc(N2C(=O)c3ccccc3C2=O)c(Cl)c1)c1cnco1
pEC50 [1]: < 5.00
